ChEMBL document CHEMBL1140013, “The 1,4-naphthoquinone scaffold in the design of cysteine protease inhibitors” (Bioorg Med Chem, 2007)
Activity calls are given as the source filed them. No cut-off for these calls is given here.

How the values were obtained:
Papain (Carica papaya) [1] = molecular target: T1, Papain (Carica papaya) (UniProt P00784); test: Inhibition of papain at 1.3 mM after 20 mins
T1 sequence (whole entry): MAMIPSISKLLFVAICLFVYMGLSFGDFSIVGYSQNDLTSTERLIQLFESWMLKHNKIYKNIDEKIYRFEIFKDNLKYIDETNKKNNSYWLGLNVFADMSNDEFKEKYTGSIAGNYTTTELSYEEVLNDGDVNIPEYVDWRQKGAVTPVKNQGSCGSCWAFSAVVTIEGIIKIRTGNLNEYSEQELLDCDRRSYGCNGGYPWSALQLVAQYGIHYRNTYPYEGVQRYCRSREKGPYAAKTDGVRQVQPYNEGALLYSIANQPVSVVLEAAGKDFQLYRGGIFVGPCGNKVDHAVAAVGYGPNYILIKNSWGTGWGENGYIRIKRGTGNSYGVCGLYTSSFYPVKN
Outline: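 Papain was pre-incubated with inhibitor at 1.3 mM for 20 min. Residual activity on BAPA was read at 410 nm and reported as % inhibition.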

[2] = molecular target: Pancreatic elastase (Sus scrofa) (UniProt P08419+P00772); test: Inhibition of pig pancreatic elastase; assay type: protein assay
Outline: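 Porcine pancreatic elastase (50 µM stock) was incubated with inhibitor (DMSO stock) in 0.1 M Hepes pH 7.2 for up to 2 h. Timed aliquots were assayed on Suc-Ala-Ala-Ala-4-nitroanilide, following absorbance at 390 nm for 50 s.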

Papain (Carica papaya) [3] = molecular target: T1, Papain (Carica papaya); test: Inhibition of papain at 65 uM after 30 mins
Outline: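 Papain activated 30 min at 25 °C in 50 mM potassium phosphate pH 7.0 with 2.5 mM EDTA and 2.0 mM DTT. Inhibitor in DMSO added to the enzyme in EDTA-only buffer, with control incubations run in parallel. Aliquots went into BAPA substrate in buffer with EDTA and DTT. p-Nitroaniline release read at 410 nm for 4 min at 25 °C.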

Cathepsin B (Bos taurus) = Cathepsin B (Bos taurus) (UniProt P07688); test: Inhibition of bovine spleen cathepsin B
Outline: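 Cathepsin B (10 U/mL) was activated 15 min at 25 °C in 20 mM sodium acetate pH 5.0 with 1.0 mM EDTA and 30 mM DTT. It was then pre-incubated with inhibitor (DMSO stock) in acetate/EDTA buffer (Kitz–Wilson method). Aliquots were assayed on Z-S-Lys-ONp with 2.0 mM DTT, following p-nitrophenol at 326 nm for 3 min at 25 °C. k_obs came from ln(v/v0) versus time, using 4–6 inhibitor concentrations.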

SMILES	Activity [2]	other results
O=C1C=C(O)C(=O)c2ccccc21	inactive	inhibition (Papain (Carica papaya) [1]): 82%
CCOC(=O)CNC1=C(Cl)C(=O)c2ccccc2C1=O	inactive	–
CC1=CC(=O)c2ccccc2C1=O	inactive	–
CNC1=CC(=O)c2ccccc2C1=O	inactive	–
O=C1C(Cl)=C(Cl)C(=O)c2ccccc21	inactive	–
CNC1=C(Br)C(=O)c2ccccc2C1=O	inactive	–
O=C1C=CC(=O)c2ccccc21	inactive	inhibition (Papain (Carica papaya) [3]): 49.5%
CCOC(=O)CNC1=CC(=O)c2ccccc2C1=O	inactive	Kinact (Cathepsin B (Bos taurus)): 14 µM
CCOC(=O)CNC1=C(Br)C(=O)c2ccccc2C1=O	inactive	Kinact (Cathepsin B (Bos taurus)): 55.9 µM
CCOC(=O)[C@H](Cc1ccccc1)NC1=C(Cl)C(=O)c2ccccc2C1=O	inactive	–
O=C1C=C(Br)C(=O)c2ccccc21	inactive	–
CC(=O)Oc1cccc2c1C(=O)C=CC2=O	inactive	–
CC1=CC(=O)c2c(C)ccc(C)c2C1=O	inactive	–
O=C1C(Cl)=C(N2CCOCC2)C(=O)c2ccccc21	inactive	–
CCOC1=CC(=O)c2ccccc2C1=O	inactive	Kinact (Cathepsin B (Bos taurus)): 797 µM
CCOC(=O)[C@H](Cc1ccccc1)NC1=CC(=O)c2ccccc2C1=O	inactive	–
CCOC(=O)[C@H](Cc1ccccc1)NC1=C(Br)C(=O)c2ccccc2C1=O	inactive	–
O=C1C=CC(=O)c2c(O)cccc21	inactive	inhibition (Papain (Carica papaya) [3]): 60.4%
CC(C)CCNC(=O)[C@H](CC(C)C)NC1=CC(=O)c2ccccc2C1=O	inactive	–
